thrombin 1536: inhibitors of human thrombin | alpha-thrombin, Boc-VPR-AMC fluorogenic substrate cleavage | inhibition, % at 5 µM | actives 0.26% (n = 220,000) | AID 1046;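 active = inhibition at or above 40%; inactive = inhibition below 40%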;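 note: 0% = enzyme with no compound and 100% = wells without enzyme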
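Material: human alpha-thrombin enzyme / Medium: pH 7.5 Tris (50 mM) with NaCl 150 mM, Tween 20 0.05% / Compound: single-point dosing at 5 µM, 0.2% DMSO / Incubation: enzyme reaction carried out at room temperature / Detection: AMC fluorescence, 355/460 nm / Read-out basis: percent inhibition scaled between no-compound controls and no-enzyme blanks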
CTSL1 counter: counter-screen for PFM18AAP inhibitors: inhibitors of F. hepatica cathepsin L1 | inhibition, % at 5.96 µM | AID 1906 | actives 0.49% (n = 300,000) | recombinant F. hepatica cathepsin L1, Z-Leu-Arg-MCA fluorescence;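 active = inhibition above the mean of all tested compounds plus 3 SD, set per screening campaign, cut at about 17% in these data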;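 note: 0% = plate median of test compound wells and 100% = 1 µM Z-Phe-Ala-diazomethylketone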
FXIa inh 1536: inhibitors of human coagulation factor XIa; P03951; inhibition, % at 5 µM; purified FXIa, Boc-Glu-Ala-Arg-AMC fluorogenic substrate; actives 0.14% (n = 220,000);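 active = inhibition of at least 40%; inactive = inhibition below 40%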;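 note: fluorescence of freed AMC excited at 355 nm; 0% = enzyme without compound and 100% = no enzyme blank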
Target sequence (P03951 19-387 limits assumed): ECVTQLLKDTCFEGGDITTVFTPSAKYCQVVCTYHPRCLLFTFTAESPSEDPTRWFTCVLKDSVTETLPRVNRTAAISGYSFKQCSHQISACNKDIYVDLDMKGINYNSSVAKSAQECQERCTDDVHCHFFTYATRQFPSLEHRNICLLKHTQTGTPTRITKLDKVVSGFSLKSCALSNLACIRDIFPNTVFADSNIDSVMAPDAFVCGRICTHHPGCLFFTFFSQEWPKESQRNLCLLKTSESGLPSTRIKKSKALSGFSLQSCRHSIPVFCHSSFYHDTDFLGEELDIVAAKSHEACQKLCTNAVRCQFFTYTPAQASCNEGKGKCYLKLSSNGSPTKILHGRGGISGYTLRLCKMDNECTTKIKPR
Target sequence (P03951 388-625 limits assumed): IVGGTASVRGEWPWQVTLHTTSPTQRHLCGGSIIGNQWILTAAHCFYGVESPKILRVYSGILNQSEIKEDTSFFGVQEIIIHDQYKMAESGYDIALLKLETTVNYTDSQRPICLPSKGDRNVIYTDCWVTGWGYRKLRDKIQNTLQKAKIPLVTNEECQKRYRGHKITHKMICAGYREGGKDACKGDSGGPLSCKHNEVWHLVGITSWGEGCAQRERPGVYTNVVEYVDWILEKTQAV
Rce1 inhib: blocks yeast Ras-converting enzyme. yeast membranes, quenched prenylated peptide cleavage fluorescence. actives 0.27% (n = 290,000). Q03530. calls only;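 active = fall in fluorescence gain of 50% or more versus controls, with final raw signal at or below 3038400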;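 note: plate controls were neutral control wells for no effect and wells lacking membranes for full effect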
hK5 inh: kallikrein 5 (human) inhibition | actives 0.59% (n = 210,000) | inhibition, % at 5 µM | Q9Y337 | recombinant hK5, fluorogenic AMC substrate cleavage | AID 873;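 active = inhibition of 40% or more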;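 note: 0% = enzyme controls without compound and 100% = no-enzyme blanks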
FXIIa inh 1536: blocks human coagulation factor XIIa protease activity; purified FXIIa, Boc-QGR-AMC fluorogenic substrate, 2 h; actives 0.3% (n = 220,000); AID 800; inhibition, % at 5 µM; P00748; in the data active = inhibition above about 40%;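 note: 0% = enzyme with no compound and 100% = blank without enzyme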
An asterisk follows results filed as active. Rows were chosen to be rich in hits. Some 1.4% of all compounds tested hit in one or more screens of this group.

How did Cn1ncc(Cl)c1C(=O)NC(=S)Nc1sc2c(c1C#N)CCCCC2 do in these assays?
thrombin 1536: -5; CTSL1 counter: -1; FXIa inh 1536: -8; Rce1 inhib: inactive; hK5 inh: -16; FXIIa inh 1536: -4

How did CCOCCCn1cnc2c(c1=O)c1nc3ccccc3nc1n2-c1ccc(C)cc1 do in these assays?
thrombin 1536: 4; CTSL1 counter: 3; FXIa inh 1536: 5; Rce1 inhib: inactive; hK5 inh: -10; FXIIa inh 1536: 5

What do the screens show for `Cc1cc(C)c(C(=O)COC(=O)c2cc([N+](=O)[O-])ccc2N2CCOCC2)cc1C`?
CTSL1 counter: 0; Rce1 inhib: inactive

What do the screens show for `COC(=O)CN(C#N)c1nc(NCc2ccccc2)nc(OC)n1`?
Rce1 inhib: inactive

Results for CC(=O)Nc1cc2c(cc1C(=O)c1ccccc1)OCCO2 ?
thrombin 1536: 34; CTSL1 counter: 0; FXIa inh 1536: 4; Rce1 inhib: inactive; hK5 inh: 49*; FXIIa inh 1536: 9

How did O=C(O)C1CC(=O)N(c2ccc(OCc3ccccc3)cc2)C1 (stereo unspecified) do in these assays?
thrombin 1536: 1; CTSL1 counter: -1; FXIa inh 1536: -15; Rce1 inhib: inactive; hK5 inh: 9; FXIIa inh 1536: 14

What do the screens show for `NC(=O)COC(=O)c1ccc(Cl)c(S(=O)(=O)N2CCN(c3ccc(F)cc3)CC2)c1`?
thrombin 1536: 20; CTSL1 counter: 0; FXIa inh 1536: 33; hK5 inh: 45*; FXIIa inh 1536: 24

What do the screens show for `O=C(NC1CCCN(Cc2ccc(Cl)cc2)C1)c1ccoc1` (stereo unspecified)?
CTSL1 counter: 2; Rce1 inhib: inactive

Results for Cc1ccc(-c2[nH]nc3c2C(c2ccoc2)C(C#N)=C(N)O3)cc1C (stereo unspecified) ?
thrombin 1536: -2; CTSL1 counter: -1; FXIa inh 1536: -5; Rce1 inhib: inactive; hK5 inh: 62*; FXIIa inh 1536: -3

How did COc1cc(OC)cc(C(=O)Nc2nc(CC(=O)NC(C)c3ccccc3)cs2)c1 (stereo unspecified) do in these assays?
CTSL1 counter: 0; Rce1 inhib: inactive

How did Cc1ccc(C(=O)CCC(=O)OCC(=O)N(CC(C)C)c2c(N)n(Cc3ccccc3)c(=O)[nH]c2=O)cc1 do in these assays?
CTSL1 counter: -38; Rce1 inhib: inactive

Results for Cc1ccc(S(=O)(=O)N(C)c2ccc(OCC(=O)Nc3nnc(C4CC4)s3)cc2)cc1 ?
thrombin 1536: 1; FXIa inh 1536: -4; Rce1 inhib: inactive; hK5 inh: -22; FXIIa inh 1536: -9

What do the screens show for `Cc1nc(/N=C\N(C)C)sc1C(=O)Nc1ccccc1`?
thrombin 1536: 25; CTSL1 counter: 1; FXIa inh 1536: 11; Rce1 inhib: inactive; hK5 inh: 48*; FXIIa inh 1536: 14

Results for CC1(C)C=C2C(=NN(c3ccccc3)C(N)=C2C#N)CO1 ?
CTSL1 counter: 109*; Rce1 inhib: inactive

What do the screens show for `CCOc1ccccc1N1CCN(CC(O)COC2CCCc3ccccc32)CC1` (stereo unspecified)?
CTSL1 counter: 2

Results for COc1ccc(NC(=O)Cn2nnc(C(=O)NCc3ccc4c(c3)OCO4)c2N)c(OC)c1 ?
CTSL1 counter: 0; Rce1 inhib: inactive

How did CCN(CC)CCCN(Cc1cc2cc3c(cc2[nH]c1=O)OCO3)C(=S)NCCCN(C)C do in these assays?
CTSL1 counter: 5; Rce1 inhib: active

How did CS(=O)(=O)N1CCN(C(=O)c2ccccc2F)CC1 do in these assays?
thrombin 1536: 7; CTSL1 counter: 6; FXIa inh 1536: 8; hK5 inh: 116*; FXIIa inh 1536: 8

How did Cc1ccc(C(=O)N/C(=C/c2ccco2)C(=O)NCC2CCCO2)cc1 (stereo unspecified) do in these assays?
thrombin 1536: -1; CTSL1 counter: 9; FXIa inh 1536: 0; Rce1 inhib: inactive; hK5 inh: -1; FXIIa inh 1536: 9

How did CCc1nc(Nc2ccc(N3CCN(C(C)=O)CC3)cc2)c2oc3ccccc3c2n1 do in these assays?
thrombin 1536: 6; CTSL1 counter: 1; FXIa inh 1536: 4; Rce1 inhib: active; hK5 inh: 11; FXIIa inh 1536: 13

What do the screens show for `NC(=O)N[C@@H](Cc1c[nH]c2ccccc12)C(=O)OCC(=O)N1CCCCC1`?
thrombin 1536: -19; CTSL1 counter: -4; FXIa inh 1536: 38; Rce1 inhib: inactive; hK5 inh: 30; FXIIa inh 1536: 39

Results for CC1CCOC2(O1)C(=O)Nc1ccccc12 (stereo unspecified) ?
thrombin 1536: 22; CTSL1 counter: 1; FXIa inh 1536: 31; Rce1 inhib: inactive; hK5 inh: 41*; FXIIa inh 1536: 67*

How did O=C(O)CNc1ccccc1C(=O)O do in these assays?
thrombin 1536: -8; CTSL1 counter: -1; FXIa inh 1536: -1; Rce1 inhib: active; hK5 inh: -1; FXIIa inh 1536: 1

Results for CCn1cc(C(=O)NCc2ccc(Cl)cc2)c(=O)c2cc(S(=O)(=O)N3CCOCC3)ccc21 ?
thrombin 1536: 56*; CTSL1 counter: -2; FXIa inh 1536: 6; Rce1 inhib: inactive; hK5 inh: -6; FXIIa inh 1536: 14

What do the screens show for `Cc1cccc(NC(=O)COC(=O)CNC(=O)C2CCCCC2)c1`?
thrombin 1536: 0; CTSL1 counter: 25*; FXIa inh 1536: 6; hK5 inh: -5; FXIIa inh 1536: 18

How did O=C(O)CC(C(=O)Nc1ccc(Cl)cc1)N1CCCCCC1 (stereo unspecified) do in these assays?
CTSL1 counter: -2; Rce1 inhib: inactive

How did CSc1nc(-c2ccc(Cl)cc2)nn1C(=O)c1ccccc1 do in these assays?
thrombin 1536: 29; CTSL1 counter: -8; FXIa inh 1536: 23; Rce1 inhib: inactive; hK5 inh: 63*; FXIIa inh 1536: 17

How did O=S(=O)(Nc1ccc2ccccc2n1)c1ccccc1 do in these assays?
CTSL1 counter: 3; Rce1 inhib: inactive

What do the screens show for `NC(=S)N=Nc1c(O)n(CCCl)c2ccc(Br)cc12`?
thrombin 1536: -2; CTSL1 counter: 6; FXIa inh 1536: -4; Rce1 inhib: inactive; hK5 inh: 2; FXIIa inh 1536: 3

How did COC(=O)c1cc(OC)cc(O)c1C(=O)c1c(O)cc(C)cc1O do in these assays?
thrombin 1536: 5; CTSL1 counter: 52*; FXIa inh 1536: 4; hK5 inh: 3; FXIIa inh 1536: 10

How did CCN(CC)S(=O)(=O)c1ccc(N2CCCC2)c(NC(=O)CC(C)(C)C)c1 do in these assays?
thrombin 1536: 2; CTSL1 counter: 20*; FXIa inh 1536: 5; Rce1 inhib: inactive; hK5 inh: 5; FXIIa inh 1536: 7

What do the screens show for `COc1ccc(C(=O)Nc2ccc(-c3n[nH]c(=S)o3)cc2)cc1`?
Rce1 inhib: inactive

How did Cc1ccc(CSCC(=O)N(C)CC(=O)Nc2c(Cl)cccc2Cl)cc1 do in these assays?
CTSL1 counter: -1; Rce1 inhib: inactive
